Article PMC5616206 (Toxicology Reports, 2016)
“Also recorded” adds a separate entry of the source.

Tested on: S. typhimurium strains TA98, TA100, TA1535, TA1537 and E. coli strain WP2 uvrA
Experiment: Bacterial reverse mutation test
Type: cell-based
Conditions: 50–5000 μg/plate, plate incorporation, ±S9
In short: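 The assay followed OECD Guideline 471 and used S. typhimurium TA98, TA100, TA1535 and TA1537 and E. coli WP2 uvrA. It was run with and without S9 from livers of Aroclor 1254-treated Sprague-Dawley rats. One compound was tested at 21–5000 μg/plate by plate incorporation and pre-incubation. The other was tested at 50–5000 μg/plate in an initial toxicity-mutation test and a confirmatory mutation test.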

COC[C@@H](CC(C)C)NC(=O)c1ccc(C)c(C)c1 [S9229, (R)-N-(1-methoxy-4-methylpentan-2-yl)-3,4-dimethylbenzamide]
Reverse mutation (in vitro), Result: not mutagenic; also recorded: Negative
